The values that follow come from ChEMBL document CHEMBL1165845, “Synthesis and biological evaluation of analogues of a novel inhibitor of beta-amyloid secretion” (J Med Chem, 2010).

Holding throughout (format): cell-based
Common to all, as to parameters: scale not given: the % may be the effect or the level left

Data set [1] relates to H4. Kind of data set: Cytotoxicity against human H4 cells expressing wild type betaAPP695 assessed as decrease in cell protein at 10 uM after 24 hrs. The following applies: h4, 24 h. A digest of the protocol:
(§1)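 Serum-starved H4βAPP695wt cells are treated for 24 h with drug in DMSO (0.02% DMSO vehicle control). Total Aβ in conditioned medium is measured by sandwich ELISA with 6E10 capture and 4G8 detection, normalized to lysate protein by BCA. Cytotoxicity is read as total cell protein. Quadruplicate wells in 1-4 independent experiments give the % decrease versus vehicle.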

The subject of data set [2] is H4. The data set is described as follows: Induction of alpha-secretase-mediated reduction in amyloid beta secretion in human H4 cells expressing wild type betaAPP695 at 10 uM after 24 hrs […] relative to control. The method, boiled down:
as §1

Data set [3] deals with H4. The data set is described as follows: Induction of alpha-secretase-mediated reduction in amyloid beta secretion in human H4 cells expressing wild type betaAPP695 at 30 uM after 24 hrs […] relative to control. A digest of the protocol: as §1
The test system of data set [4] is H4. The data set is described as follows: Cytotoxicity against human H4 cells expressing wild type betaAPP695 assessed as decrease in cell protein at 30 uM after 24 hrs. The following applies: h4, 24 h. A digest of the protocol:
as §1

Turning to `NC(=O)c1c(Cl)cccc1CSCCNC(=O)c1c(Cl)cccc1Cl`, the Activity with H4 [1] was 2.5%; in the data set on H4 [2], 44.7%; with H4 [3], 49.7%; in the data set on H4 [4], -5.6%.
For `COc1cccc(C[S+]([O-])CCNC(=O)c2c(Cl)cccc2Cl)c1` (stereo not given) the same measures were 1.6%, -13.6%, -15.8% and 9.2%.
The corresponding values for `Nc1cccc(CSCCNC(=O)c2c(Cl)cccc2Cl)c1` are 15.3%, 0.1%, 17% and 13.1%.
For `O=C(NCCSCc1cccc(Br)c1)c1c(Cl)cccc1Cl` the same measures were 12.3%, 75%, 90.1% and 38.6%.
With `N=C(NO)c1cccc(CSCCNC(=O)c2c(Cl)cccc2Cl)c1`, the Activity is 9.2% in the data set on H4 [1] and 5.9% in the data set on H4 [4].
Turning to `O=C(NCCNC(=O)c1ccccc1F)c1ccccc1F`, the Activity in the data set on H4 [2] came out at 0.2%.
Consider `O=C(NCCSCc1cccc(Cl)c1)c1c(C(F)(F)F)cccc1C(F)(F)F`, for which the Activity with H4 [1] is -4.2%; in the data set on H4 [2], 6.2%; with H4 [3], 13.5%; in the data set on H4 [4] it was -0.4%.
The corresponding values for `O=C(NCCSCc1cccc(Cl)c1)c1c(F)cccc1F` are 5.1%, 4.9%, 21.6% and 8.1%.
Consider `O=C(NCCSCc1cccc(Cl)c1)c1ccccc1Cl`, for which the Activity in the data set with H4 [2] was 4.7%.
`O=C(NCC[S+]([O-])Cc1cccc(Cl)c1)c1c(Cl)cccc1Cl` (stereo not given): the Activity in the data set with H4 [1] is -4.9%; in the data set on H4 [2] it was 4%; in the data set on H4 [3], -16.5%; in the data set with H4 [4], 7.3%.
Take `COc1cccc(OC)c1C(=O)NCCSCc1cccc(Cl)c1`: the Activity with H4 [1] is 7.1%; in the data set with H4 [2] it was -13.1%; in the data set with H4 [3], 11.2%; in the data set with H4 [4], -0.6%.
Regarding `O=C(NCCSCc1cccc(F)c1)c1c(F)cccc1F`, the Activity was 0.1% in the data set on H4 [1], -16.8% in the data set on H4 [2], -15.5% in the data set with H4 [3] and 1.8% in the data set on H4 [4].
As for `O=C(NCCSCc1cccc(Cl)c1)c1ccc(F)cc1`, the Activity in the data set on H4 [2] was found to be 6.4%.
As to `N#Cc1cccc(CSCCNC(=O)c2c(Cl)cccc2Cl)c1`, the Activity was -4.8% with H4 [1], 20% in the data set on H4 [2], 38.7% in the data set on H4 [3] and 4.3% in the data set with H4 [4].
For `O=C(NCCSCc1cccc(OCCOCCO)c1)c1c(Cl)cccc1Cl` the same measures were -7.3%, 17.4%, 24.3% and 6.1%.
For `O=C(NCCSCc1ccc(F)cc1)c1c(F)cccc1Cl`, the Activity with H4 [2] was 27.3%.
Take `N/C(=N\O)c1cccc(CSCCNC(=O)c2c(Cl)cccc2Cl)c1`: the Activity with H4 [2] is -1.5%; in the data set with H4 [3] it was 1.6%.
Regarding `O=C(NCCS(=O)(=O)Cc1ccc(F)cc1)c1c(F)cccc1Cl`, the Activity in the data set on H4 [2] is 39.2%.
Regarding `O=C(NCCS(=O)(=O)Cc1cccc(Cl)c1)c1c(Cl)cccc1Cl`, the Activity in the data set on H4 [1] was -2.2%; with H4 [2] it was 8.9%; in the data set on H4 [3], 9.3%; in the data set on H4 [4], -3.8%.
For `O=C(NCCSCc1ccc(O)cc1)c1c(Cl)cccc1Cl` the same measures were 8.7%, 13.1%, 56.7% and 4.4%.
Turning to `O=C(NCCCCNC(=O)c1c(Cl)cccc1Cl)c1c(Cl)cccc1Cl`, the Activity in the data set on H4 [2] was determined as 4%.
Still for that read-out and setting: the value for `CN(C)CCNC(=O)c1c(Cl)cccc1Cl` was 6.6%.
As for `COc1cc(CSCCNC(=O)c2c(Cl)cccc2Cl)cc(OC)c1`, the Activity with H4 [1] is 2%; with H4 [2], 47.9%; in the data set on H4 [3], 80.4%; in the data set with H4 [4], -8.7%.
For `O=C(NCCSCc1ccc(Cl)c(Cl)c1)c1ccccc1Cl`, the Activity in the data set with H4 [2] amounted to 0.7%.
For `NC(=O)c1cccc(CSCCNC(=O)c2c(Cl)cccc2Cl)c1`, the Activity in the data set with H4 [1] was -2.8%; with H4 [2], 6.2%; in the data set with H4 [3], 32.3%; with H4 [4] it was -8.6%.
The corresponding values for `O=C(NC1CC1)c1cccc(CSCCNC(=O)c2c(Cl)cccc2Cl)c1` are 0%, 1.9%, 11% and -1%.
With `O=C(NCCNC(=O)c1c(Cl)cccc1Cl)c1c(Cl)cccc1Cl`, in the data set with H4 [2], the Activity was 7.6%.
For the compound `O=C(NCCOCc1cccc(Cl)c1)c1c(Cl)cccc1Cl`, the Activity was -9.9% in the data set with H4 [1], 10.5% with H4 [2], -5.1% in the data set with H4 [3] and 4.2% in the data set with H4 [4].
The corresponding values for `O=C(NCCS(=O)(=O)Cc1cccc(O)c1)c1c(Cl)cccc1Cl` are 7.7%, -10.1%, 9.6% and 4.4%.
The corresponding values for `COc1cccc(CSCCNC(=O)c2c(OC)cccc2OC)c1` are 0.5%, 6.2%, -0.6% and 3.9%.
For `Clc1cccc(CSCCNCc2c(Cl)cccc2Cl)c1` the same measures were -3.6%, 45.2%, 45.6% and 6.6%.
Regarding `O=C(NCCSc1ccccc1)c1ccccc1Cl`, in the data set with H4 [2], the Activity is -4.4%.
Turning to `O=C(NCCSCc1ccc(Cl)c(Cl)c1)c1ccc(Cl)cc1Cl`, the Activity with H4 [2] is 4.3%.
With `O=C(NCCSCc1ccc(Cl)cc1)c1ccccc1Cl`, the Activity in the data set on H4 [2] is -12%.
On to `COc1cccc(CSCCNC(=O)c2c([N+](=O)[O-])cccc2[N+](=O)[O-])c1`, for which the Activity was 3.7% with H4 [1], -14.1% in the data set on H4 [2], -2.8% in the data set with H4 [3] and -3.8% in the data set on H4 [4].
On to `CC(C)(CNC(=O)c1c(Cl)cccc1Cl)SCc1ccc(F)cc1`, for which the Activity with H4 [2] worked out at 37%.
Still for that read-out and setting: the value for `O=C(NCCCCNC(=O)c1ccccc1Br)c1ccccc1Br` was 7.9%.
Consider `O=Cc1cccc(CSCCNC(=O)c2c(Cl)cccc2Cl)c1`, for which the Activity in the data set with H4 [1] is 1.5%; with H4 [2], 19.9%; in the data set on H4 [3], 36.4%; in the data set on H4 [4], -2.1%.
For `O=C(NCCSCc1ccccc1Cl)c1ccccc1Cl`, the Activity in the data set with H4 [2] came to 4%.
Consider `O=C(NCCSCc1cccc(Cl)c1)c1c([N+](=O)[O-])cccc1[N+](=O)[O-]`, for which the Activity turned out to be 0.1% with H4 [1], 28.8% in the data set with H4 [2], 52.9% with H4 [3] and 17.8% in the data set with H4 [4].
The corresponding values for `O=C(NCCSCc1cccc(C(F)(F)F)c1)c1c(Cl)cccc1Cl` are 19%, 73.9%, 93.4% and 47.8%.
As to `CN(C)CCCNC(=O)c1c(Cl)cccc1Cl`, the Activity in the data set on H4 [2] is 15.8%.
Regarding `O=C(NCCOCc1ccccc1)c1ccccc1Cl`, the Activity in the data set on H4 [2] came to 10.3%.
On the same count and under the same terms, the figure for `O=C(NCCSCc1ccc(Cl)cc1Cl)c1ccc(Cl)cc1Cl` is 39.8%.
Regarding `COc1ccc(CSCCNC(=O)c2c(Cl)cccc2Cl)cc1`, the Activity in the data set with H4 [1] amounted to 6.7%; with H4 [2], 1.6%; with H4 [3] it was 1.1%; with H4 [4], 12.7%.
For `N#Cc1c(Cl)cccc1CSCCNC(=O)c1c(Cl)cccc1Cl` the same measures were 3.5%, 48.7%, 52.3% and 1.3%.
`O=C(CSCc1c(F)cccc1Cl)NCc1ccccc1Cl`: in the data set on H4 [2], the Activity is 47.8%.
For `O=C(NCC[S+]([O-])Cc1cccc(O)c1)c1c(Cl)cccc1Cl` (stereo not given), the Activity in the data set on H4 [1] was 2.8%; in the data set on H4 [2], -23.7%; with H4 [3] it was 15.9%; in the data set on H4 [4], 4.4%.
The corresponding values for `O=C(O)c1cccc(CSCCNC(=O)c2c(Cl)cccc2Cl)c1` are 7.1%, -11.4%, -3.8% and 3.2%.
For `COc1cccc(CSCCNC(=O)c2c(Cl)cccc2OC)c1` the same measures were 1.9%, -2.9%, -4.7% and 9.3%.
For `O=C(NCCSCc1cccc([N+](=O)[O-])c1)c1c(Cl)cccc1Cl` the same measures were 7.5%, 58.5%, 72.5% and 24.6%.
`O=C(NCCSCc1cccc(F)c1)c1c(Cl)cccc1Cl`: the Activity in the data set with H4 [1] was 2.6%; with H4 [2], 10.2%; in the data set on H4 [3], 36.1%; in the data set with H4 [4] it was 3.7%.
As for `Oc1c(Cl)cc(Cl)cc1/C=N/CCSCc1ccccc1Cl`, the Activity in the data set with H4 [2] was found to be 5.3%.
The same measure, in the same setting: the figure for `CCN(CC)CCCNC(=O)c1c(Cl)cccc1Cl` is 5.1%.
In the case of `O=C(NCCSCc1cccc(Cl)c1)c1ccccc1`, the Activity was 2.4% in the data set with H4 [1], 0.3% with H4 [2], 10.7% in the data set with H4 [3] and -4.5% in the data set with H4 [4].
As to `COCCCNC(=O)c1c(Cl)cccc1Cl`, in the data set with H4 [2], the Activity was 6.9%.
Still for that read-out and setting: the figure for `O=C(NCc1ccccc1)c1c(F)cccc1Cl` is 3.8%.
